Source: PubChem BioAssay (several laboratories)
Hits are enriched below; roughly 3% of the tested compounds scored in any of these assays.
GASC-1 inh: blocks human GASC-1 demethylase activity | inhibition, % at 2.35 µM | actives 0.069% (n = 330,000) | GST-JMJD2C(1-420) H3K9me3 demethylation, DELFIA europium;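 active means more than half of a compound's replicate wells show inhibition beyond 50%, single wells judged on their own value; inconclusive means some, but no more than half, of replicates pass 50% inhibition; inactive means no replicate passes 50% inhibition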;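 further: signal counts dimethyl H3K9 product captured on neutravidin plate; 0% = median of DMSO wells and 100% = 0.3 times that DMSO median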
Target sequence (Q9H3R0 1-420 limits assumed): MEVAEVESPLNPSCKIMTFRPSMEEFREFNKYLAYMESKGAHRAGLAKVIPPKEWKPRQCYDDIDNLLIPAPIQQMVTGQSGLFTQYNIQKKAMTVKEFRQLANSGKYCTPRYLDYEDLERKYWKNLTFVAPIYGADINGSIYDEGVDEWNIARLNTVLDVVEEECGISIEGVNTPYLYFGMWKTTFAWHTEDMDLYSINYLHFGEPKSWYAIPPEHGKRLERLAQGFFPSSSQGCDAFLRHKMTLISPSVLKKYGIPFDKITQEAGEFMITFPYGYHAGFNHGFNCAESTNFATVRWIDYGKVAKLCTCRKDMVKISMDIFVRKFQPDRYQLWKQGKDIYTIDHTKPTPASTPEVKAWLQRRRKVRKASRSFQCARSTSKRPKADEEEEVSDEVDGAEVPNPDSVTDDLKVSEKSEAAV
GC-A act: GC-A (human) enzyme activation | P16066 | activation, % at 10 µM | AID 1671463 | HEK293 GC-A cells, cGMP TR-FRET, EC30 ANP; 0% at EC30 ANP, 100% saturating ANP | actives 0.14% (n = 370,000); in the data active means activation above about 40%
NPR2 activator: GC-B (human) receptor activation; P20594; HEK293-GC-B cells, CNP EC30, cGMP TR-FRET; 0% at EC30 CNP, 100% saturating CNP; activation, % at 10 µM; actives 0.11% (n = 370,000); AID 1920062;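 active means activation at 10 µM reaching about 35% in either raw or pattern-adjusted values, limit read from the data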
aDG glyco up: alpha-DG glycosylation activation; Pro5-aDG cells, alpha-DG glycosylation AlphaScreen (IIH6); 0% Pro5, 100% B10-LARGE cell signal; activation, % at 10 µM; actives 0.22% (n = 360,000); AID 624168;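 active means activation of at least 8% versus controls, or a plate z-score of at least 8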;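 further: Pro5 are CHO cells carrying HIG-tagged alpha-DG that lacks glycosylation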
GRIN3A LBD mod: NR3A (human) ligand-binding domain modulation. actives 2.5% (n = 340,000). Tm shift relative to glycine control, % at 25 µM. NR3A LBD differential scanning fluorimetry, Tm shift; 0% = protein alone, 100% = glycine-bound protein;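 active means melting temperature shift of at least 10% of the positive control shift, at one fixed dose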
Lipid droplet: modulators of hepatic lipid droplet formation. AML12 mouse hepatocytes, oleate lipid droplets, BODIPY imaging. inhibition, % at 6.5 µM. actives 0.4% (n = 240,000). AID 1656;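 active means lipid droplet intensity inhibited by at least 50%, with more than 500 cells counted; inconclusive means wells with under 300 cells, treated as cytotoxic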
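Material – mouse AML12 hepatocyte cell line, fixed after treatment · Compound dosing – one dose, 6.5 µM compound · Times – compound with oleate, overnight · Measured by – Image-based BODIPY and DAPI two-channel analysis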
Starred values were filed as active, the others as inactive.

`CC1CCN(c2ccc(C(=O)O)cc2NS(=O)(=O)c2ccccc2)CC1` gave GC-A act 3.3 and NPR2 activator 3.5.
Oc1ccc(C[C@H]2CNC(=S)N2CC2CCCN2C[C@H](Cc2ccccc2)N2C[C@H](Cc3ccc(O)cc3)N(CC3CCCCCC3)C2=S)cc1 (stereo partly drawn) was read as GC-A act 4.5, NPR2 activator -2.1, aDG glyco up 0.2 and GRIN3A LBD mod 33.2*.
CCC12CN(C(=O)c3ccc(OC)cc3)CC(CC)(CN(C(=O)c3ccc(OC)cc3)C1)C2=O was read as GASC-1 inh 3.7, GC-A act -4.5, NPR2 activator 75.5*, aDG glyco up -0.3 and GRIN3A LBD mod -0.4.
`COCCOc1cc(N2C(=O)CSCC2=O)c(Cl)cc1Cl` gave GASC-1 inh 0.2, GC-A act -1.5, NPR2 activator 6.4, aDG glyco up 0.2 and GRIN3A LBD mod 11.6*.
Cc1ccc(NC(=S)N2CCOCC2)c(C)c1 was read as GASC-1 inh 12.5, GC-A act -1.4, NPR2 activator -1.1, aDG glyco up -0.2, GRIN3A LBD mod 16.2* and Lipid droplet 4.3.
Cc1ccc(C)c(S(=O)(=O)NC(C)C(=O)Nc2ccc(-c3nc4ccccc4s3)cc2)c1 (stereo not drawn) was read as GASC-1 inh 2.9, GC-A act -1.0, NPR2 activator -9.2, aDG glyco up -0.2 and GRIN3A LBD mod 24.8*.
`O=C(O)CN1C(=O)/C(=C\C(Br)=C\c2ccccc2)SC1=S` gave GASC-1 inh -0.9, GC-A act 4.2, NPR2 activator 2.5, aDG glyco up 0.0, GRIN3A LBD mod 13.3* and Lipid droplet 2.4.
For Cc1nc(CSc2nsc(/C=C/N(C)C)c2C#N)cs1 the results were GASC-1 inh -5.4, GC-A act 1.9, NPR2 activator 6.4, aDG glyco up -0.2, GRIN3A LBD mod -3.6 and Lipid droplet 0.3.
Screening O=C(O)c1ccc(N=Nc2c(O)ccc3ncccc23)cc1 returned GASC-1 inh 9.6, GC-A act -1.6, NPR2 activator -2.2, aDG glyco up 0.6, GRIN3A LBD mod 11.8* and Lipid droplet 9.5.
`Cc1ccc(CNC(=O)c2cc(S(=O)(=O)N3CCCCC3)ccc2N2CCOCC2)cc1` gave GASC-1 inh 4.8, GC-A act -1.2, NPR2 activator 7.8, aDG glyco up -0.2 and GRIN3A LBD mod 0.5.
For CCCCCCCCOC(=O)C(NC(=O)CCC(=O)Nc1ccc(S(N)(=O)=O)cc1)C(O)c1ccccc1 (stereo not drawn) the results were GASC-1 inh 0.5, GC-A act 0.7, NPR2 activator 10.6, aDG glyco up -0.2, GRIN3A LBD mod -1.6 and Lipid droplet 11.4.
`O=C(CCCOc1ccccc1)NCC1CCCO1` (stereo not drawn) gave GASC-1 inh inconclusive, GC-A act 2.3, NPR2 activator 6.3, aDG glyco up -0.1 and GRIN3A LBD mod 2.2.
Screening CCNC(=S)NC(=NCc1cccnc1)Nc1nc(C)cc(C)n1 returned GASC-1 inh 75.8*, GC-A act -2.6, NPR2 activator -4.5, aDG glyco up 0.0, GRIN3A LBD mod -1.2 and Lipid droplet -11.1.
Screening CC(=O)Nc1ccc(NC(=O)c2cc(-c3ccc(C)cc3O)n[nH]2)cc1 returned GASC-1 inh 14.1, GC-A act -2.3, NPR2 activator 3.5, aDG glyco up 0.0, GRIN3A LBD mod 29.8* and Lipid droplet 2.2.
`COc1ccc(-c2csc(/C(C#N)=C\c3ccc(O)c([N+](=O)[O-])c3)n2)cc1OC` gave GASC-1 inh 9.2, GC-A act 6.5, NPR2 activator 10.3, aDG glyco up -0.1, GRIN3A LBD mod -3.7 and Lipid droplet -0.6.
`COC(=O)[C@]12C[C@H](CC(=O)N3CCSCC3)C(=O)N(Cc3ccc4c(c3)OCO4)C1=C[C@H](C(C)(C)C)O[C@@H]2C` gave GC-A act -5.9 and NPR2 activator -4.1.
For O=C(Nc1nc2c(Br)cc(Br)cc2c(=O)s1)c1ccco1 the results were GASC-1 inh 2.6, GC-A act 77.5*, NPR2 activator 35.2*, aDG glyco up 0.3, GRIN3A LBD mod 1.9 and Lipid droplet 0.2.
`COc1ccc(S(=O)(=O)N2CCC(C(=O)NCc3cccc(OC)c3)CC2)cc1` gave GASC-1 inh 4.8, GC-A act -0.1, NPR2 activator 0.1, aDG glyco up -0.2 and GRIN3A LBD mod 1.0.
Screening CS(=O)(=O)c1ccccc1COC(=O)Nc1ccc(Cl)cc1 returned GASC-1 inh -9.7, GC-A act -6.3, NPR2 activator -4.8, aDG glyco up 0.0 and GRIN3A LBD mod -4.2.
For COc1ccc(NC(=O)c2cc(-c3cc(C)ccc3O)n[nH]2)cc1Cl the results were GASC-1 inh -3.8, GC-A act 3.6, NPR2 activator 11.1, aDG glyco up 0.1 and GRIN3A LBD mod 326.2*.
Screening CC(C)(C)OC(=O)N1CC=C2C(C#N)=C(N)C(C#N)(C#N)[C@H](c3cccnc3)[C@H]2C1 returned GASC-1 inh -2.1, GC-A act 48.1*, NPR2 activator -0.6, aDG glyco up -0.1, GRIN3A LBD mod -1.1 and Lipid droplet -0.8.
`CCOC(=O)[C@@H]1CSCCS(=O)(=O)N1C(=O)[C@H](Cc1ccccc1)NC(=O)OC(C)(C)C` gave GC-A act -0.6 and NPR2 activator -1.3.
Screening O=[N+]([O-])c1cccc(-c2csc(Nc3ccccc3)n2)c1 returned GASC-1 inh 0.4, GC-A act 4.5, NPR2 activator -2.2, aDG glyco up 0.5, GRIN3A LBD mod 30.3* and Lipid droplet 14.8.
For CCCn1c(N)c(C(=O)CSc2nc(C)cs2)c(=O)[nH]c1=O the results were GASC-1 inh 10.4, GC-A act -0.7, NPR2 activator -1.2, aDG glyco up 0.0, GRIN3A LBD mod -1.0 and Lipid droplet 2.4.
O=C(CSCc1cccc(Br)c1)N=Nc1c(O)[nH]c2ccccc12 was read as GASC-1 inh 4.6, GC-A act 3.6, NPR2 activator -3.9, aDG glyco up 0.2 and GRIN3A LBD mod -6.4.
`Nc1nc2c(ncn2[C@@H]2O[C@H](CNCC3=Cc4cc(O)ccc4OC3)[C@@H](O)[C@H]2O)c(=O)[nH]1` gave GC-A act 47.1*, NPR2 activator 38.8* and aDG glyco up -0.1.
